C8 TRAIL sens: caspase-8 TRAIL sensitization; inhibition (viability loss, TRAIL sensitization), % at 10 µM; hit rate 1% among 360,000; NB7+C8 cells + TRAIL, ATPlite viability luminescence; AID 624354;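 active = compounds causing at least 50% loss of cell viability in the single-dose screen, relative to plate controls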
FLuc act counter: affects firefly luciferase, flagging false hits in luciferase stimulation screens | P08659 | ATPlite luciferase biochemical, luminescence, 10 min; 0 = ATP-free wells, 1 = DMSO control | activation factor at 10 µM | 200,000 tested, under 10 active | AID 1027;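 active = luciferase activation factor, scaled between plate controls, of at least 2 with compound at 10 µM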
Target sequence (P08659 whole entry, looked up): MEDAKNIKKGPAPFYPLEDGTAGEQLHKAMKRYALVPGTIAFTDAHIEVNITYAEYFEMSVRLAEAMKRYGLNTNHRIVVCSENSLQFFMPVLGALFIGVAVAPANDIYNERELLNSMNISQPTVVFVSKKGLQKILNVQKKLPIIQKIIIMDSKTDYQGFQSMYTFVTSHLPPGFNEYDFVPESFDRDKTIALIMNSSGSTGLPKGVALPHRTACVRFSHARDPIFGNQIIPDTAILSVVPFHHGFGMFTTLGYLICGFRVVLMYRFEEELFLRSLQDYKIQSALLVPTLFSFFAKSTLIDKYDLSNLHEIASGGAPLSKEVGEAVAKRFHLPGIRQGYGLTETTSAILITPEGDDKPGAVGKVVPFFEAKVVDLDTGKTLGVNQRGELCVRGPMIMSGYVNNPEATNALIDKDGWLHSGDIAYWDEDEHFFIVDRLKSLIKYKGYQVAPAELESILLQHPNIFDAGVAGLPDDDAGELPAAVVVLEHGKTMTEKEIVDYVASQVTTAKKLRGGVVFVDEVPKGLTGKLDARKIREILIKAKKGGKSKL
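Assay system – cell-free luciferase reagent · Medium – PBS-based ATP solution · Dosing – test compounds dosed from 2 mM stocks in 100% DMSO · Timing – 10 min, room temperature · Technique – light output (luminescence) · Measure – luminescence gain marking luciferase activators · Controls – No-ATP low control, compound-free enzyme-plus-ATP high control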
APP 5'UTR act: APP 5'UTR luciferase reporter activation. SH-SY5Y APP 5'UTR luciferase reporter, luminescence; zero percent = DMSO vehicle wells. AID 1276. activation, % at 2 µM. hit rate 1% among 190,000;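 active = activation above a set limit, based on mean plus 3 SD of controls, cut at about 140% in these data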
NF-kB neuron act: NF-kB expression increase, human neuronal cells. hit rate 1.6% among 190,000. NF-kB reporter expression; active compounds read high. fold change at 12.5 µM; in the data active = fold change above about 3.3
PPC-1+TRAIL kill: PPC-1 cancer cell killing with TRAIL present | hit rate 0.41% among 220,000 | PPC-1 cells + TRAIL, ATPLite viability luminescence | cell killing (% activity), % at 4 µM or 5 µM;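 active = cell killing above 50% in the first pass at 4 µM, then a duplicate retest at 5 µM averaging 50% or more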;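 also: plate controls were cells with TRAIL plus DMSO for no effect and medium-only wells lacking cells for full effect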
FLuc inh counter: inhibits firefly luciferase, flagging false hits in luciferase inhibition screens. P08659. ATPLite firefly luciferase biochemical luminescence, 10 min. inhibition, % at 10 µM. hit rate 1.5% among 200,000;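 active = inhibition above about 50% when tested at 10 µM, limit read from the data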
* marks the source's active call; other numbers are inactive results; nt = not tested or not shown. An excerpt weighted towards active compounds, which were near 2.2% of everything screened.

SMILES	C8 TRAIL sens	FLuc act counter	APP 5'UTR act	NF-kB neuron act	PPC-1+TRAIL kill	FLuc inh counter
O=C(NC(c1ccccc1)c1ccsc1)C1CCN(CCOc2ccc(Cl)cc2Cl)CC1 (stereo not given)	-11.4	nt	nt	nt	nt	nt
Cc1ccc(/C=C2\CCC(C3CCCC3)C2=O)cc1 (stereo not given)	6.1	0.4	156.6*	1.63	33.0	57.4*
Cc1cccnc1NC(=O)CNC(=O)c1cccs1	2.0	nt	nt	nt	nt	nt
Cc1ccccc1CS(=O)(=O)c1ncc(Cl)c(C(=O)Nc2ccc(F)cc2)n1	91.7*	nt	nt	nt	nt	nt
O=C(NCCSc1ccccc1)c1ccccc1	8.1	0.9	171.4*	4.69*	15.0	6.2
Cc1c(C(=O)OC2CCCC2C)[nH]c2c1C(=O)CCC2 (stereo not given)	-2.9	1	25.0	1.96	26.0	0.3
O=S1(=O)CC(N2CCN(CCO)CC2)CN1Cc1ccccc1 (stereo not given)	-4.9	nt	nt	nt	nt	nt
Cc1ccc2nc(C3CCCCC3)c(Cc3ccccc3)n2c1	-3.9	nt	nt	nt	nt	nt
O=C(/C=C/c1ccc(Cl)cc1)c1ccc([N+](=O)[O-])o1	59.8*	nt	nt	nt	nt	nt
C[C@@H]1CN([C@H](C)CO)C(=O)CCCn2nncc2CO[C@@H]1CN(C)C(=O)Nc1ccc2c(c1)OCO2	0.3	nt	nt	nt	nt	nt
Cc1ccsc1C(=O)NNC(=O)C1C2C=CC(C2)C1C(=O)O (stereo not given)	-8.0	1	154.5*	1.4	20.2	-0.4
COCCNC(=O)c1cc(-c2ccc(-c3ccccc3)cc2)nc2ccccc12	56.4*	nt	nt	nt	nt	nt
CCCOc1ccc(F)cc1-c1cc(C(=O)Nc2ccccc2)[nH]n1	3.9	nt	nt	nt	nt	nt
O=C(C[C@@H]1C=C[C@H](NS(=O)(=O)c2ccccc2F)[C@@H](CO)O1)NCCCN1CCOCC1	10.2	nt	nt	nt	nt	nt
CCCCCc1ccc(OCCCC[n+]2ccccc2)c(CCCCC)c1	79.1*	1	6.1	0.99	23.8	-4.4
CCN(CC)c1ccc(/C=N/O)cc1	5.1	0.8	-5.1	1.17	6.8	17.8
Cc1ccc(N/N=C/c2c(O)cc(C)oc2=O)cc1	5.0	0.3	10.7	1.11	-9.6	68.1*
Oc1ccc(-c2cn3c(n2)SCC3)cc1	-4.3	0.9	-3.3	1.68	-3.3	5.6
CCc1ccc(-c2cc3c(=O)n(CC(=O)NCCCN4CCN(C)CC4)ncn3n2)cc1	59.5*	nt	nt	nt	nt	nt
COc1cccc(/C=N/NC(=O)c2cc3c(OC)cccc3[nH]2)c1O	53.2*	1	-45.2	1.05	45.7	-0.3
COc1cc(OC)cc(C(=O)NC(=S)Nc2nc(-c3cc4ccccc4o3)cs2)c1	0.4	nt	nt	nt	28.4	nt
O=C(N/N=C/c1ccccc1)c1n[nH]c2c1CCCC2	27.9	0.3	105.3	1	41.0	74.6*
CCn1cc(C(=O)NCC(OC)OC)c(=O)c2cc(S(=O)(=O)N3CCCC3)ccc21	13.6	nt	nt	nt	nt	nt
Cc1ccc2nc3sc(C(=O)N4CCOCC4)c(N)c3cc2c1	-9.9	0.2	192.4*	1.61	-9.5	80.6*
O=C(Nc1ccc2oc(-c3ccncc3)nc2c1)c1ccco1	-2.5	nt	nt	nt	nt	nt
SMILES	C8 TRAIL sens	FLuc act counter	APP 5'UTR act	NF-kB neuron act	PPC-1+TRAIL kill	FLuc inh counter
Cn1c2ccccc2c(=O)c2ccc(C#CC3(O)CCCCC3)cc21	85.5*	nt	nt	nt	nt	nt
CSCCC(C(=O)Nc1c(C)cccc1C)N1CCN(C/C=C/c2ccccc2)CC1 (stereo not given)	-18.3	nt	nt	nt	nt	nt
N/C(=N\OC(=O)c1ccc(Br)cc1)c1ccncc1	-9.9	0.3	78.1	2.32	22.3	67.6*
Cc1c(N2CCCCC2)[nH]c2ccccc12	6.2	nt	nt	nt	nt	nt
CCc1ccc2oc(-c3cc(N)ccc3O)nc2c1	65.4*	0.1	186.9*	4.02*	15.3	88.3*
CCN=c1scc(-c2ccco2)n1/N=C/c1ccc(OC)c(O)c1	14.9	0.8	181.7*	3.99*	-21.5	19.5
Cc1ccc(Nc2n[nH]c(C)c2[N+](=O)[O-])c(C)c1	-2.1	1	27.5	5.29*	32.1	-0.4
COc1ccc([C@H]2C[C@@H](O)[C@H](n3cc(-c4ccc(F)cc4)nn3)CN2C(=O)C2CCCCC2)cc1	3.8	nt	nt	nt	nt	nt
Cc1cc(NC(=O)OC(C)(C)C)c(-n2nnnc2C(C(=O)c2ccccc2)N2CCOCC2)cc1C (stereo not given)	-11.9	nt	nt	nt	nt	nt
Cc1ccc(NC(=O)c2ccccc2F)nc1	14.6	0.5	54.2	2.23	8.9	52.2*

Bioassay records from PubChem.
